Where “and” joins values, the source holds several entries; their conditions need not be identical. Identical values can stand only once. Calls of active or inactive are those of the source. The calls are words filed in the database; no cut-off is given here.
Tests used:
Canis familiaris [1] = assay: Diuretic activity in the dog (2 animals/dose) at (dose 12.5 mg/Kg), when administered perorally; type: functional, Canis lupus familiaris, Urine
Method in brief: (§1)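 Trained male beagles, fasted 24 h with tap water ad libitum. Bladder emptied by catheter, then 20 mL/kg tap water by stomach tube, with 4 mL/kg water at each hourly catheterization up to 8 h. The first 2 h of urine served as control. Oral dosing came after the second catheterization, and 1–6 h urine was pooled. Na⁺ and K⁺ were measured by flame photometry, Cl⁻ argentometrically, in mequiv/kg.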

Canis familiaris [2] = assay: Diuretic activity in the dog (2 animals/dose) at (dose 1.56 mg/Kg), when administered perorally; type: functional, Canis lupus familiaris, Urine; method in brief: as §1
Rattus norvegicus [3] = species: Rattus norvegicus; assay: Saluretic activity in the rat measured as concentration of Na+ in urine; type: functional
Method in brief: (§2)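 Rats deprived of food 24 h, water ad libitum, dosed 50 mg/kg by stomach tube as suspension in 2% starch, no extra water load. Groups of three in diuresis funnels; urine over first 5 h collected. Na⁺ and K⁺ by flame photometry, Cl⁻ argentometrically; expressed as mequiv/kg.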

Canis familiaris [4] = assay: Saluretic activity in the dog measured as concentration of K+ in urinary excretion (2 animals/dose) at (dose mg/Kg, po); type: functional, Canis lupus familiaris, Urine
Method in brief: (§3)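 Male beagles trained to rest on a table and to accept stomach tube and catheter. Food withdrawn 24 h before, tap water ad libitum. Bladder emptied by catheter, then 20 mL/kg tap water by stomach tube. Catheterized hourly up to 8 h with 4 mL/kg water orally each time; first 2 h urine served as control. Oral dosing after second catheterization. Pooled 1–6 h urine; Na⁺/K⁺ by flame photometry, Cl⁻ argentometrically.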

Rattus norvegicus [5] = species: Rattus norvegicus; assay: Saluretic activity in the rat measured as concentration of K+ in urine; type: functional; method in brief: as §2
Rattus norvegicus [6] = species: Rattus norvegicus; assay: Diuretic activity in the rats, determined by a modified Lipschitz test; type: functional, Urine
Method in brief: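 Modified Lipschitz test: rats deprived of water 24 h, grouped in threes of similar weight in diuresis funnels. Oral dose of 50 mg/kg, suspended in 2% starch solution, by stomach tube.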

Canis familiaris [7] = assay: It is the ratio, measured as saluretic activity in the dog as concentration of Cl- in urinary excretion (dose mg/Kg, po) to that of (Na++K+); type: functional, Canis lupus familiaris, Urine; method in brief: as §1
Rattus norvegicus [8] = species: Rattus norvegicus; assay: Saluretic activity in the rat measured as concentration of chloride in urine; type: functional; method in brief: as §2
Canis familiaris [9] = assay: It is the ratio, measured as saluretic activity in the dog as concentration of Na+ in urinary excretion (dose mg/Kg, po) to that of K; type: functional, Canis lupus familiaris, Urine; method in brief: as §1
Rattus norvegicus [10] = assay: Saluretic activity on the basis of the 50 mg/kg perorally rat assay; Compound is found to be moderately active; type: functional, organism-based; parameters: dose 50 mg/kg; method in brief: as §2
Canis familiaris [11] = assay: Saluretic activity in the dog measured as concentration of Cl- in urinary excretion (2 animals/dose) at (dose 1.56 mg/Kg, perorally); type: functional, Canis lupus familiaris, Urine
Method in brief: (§4)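 Male beagles trained to the procedures, food withdrawn 24 h before, tap water ad libitum. Bladder emptied by catheter, then 20 mL/kg tap water by stomach tube, plus 4 mL/kg orally at each hourly catheterization up to 8 h. The first 2 h of urine served as control. Compound given orally after the second catheterization. Urine from 1–6 h post-dose pooled; Na⁺ and K⁺ by flame photometry, Cl⁻ argentometrically, in mequiv/kg.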

[12] = It is the ratio, measured as saluretic activity in the dog as concentration of Na+ in urinary excretion (dose 1.56 mg/Kg, perorally) to that of K; type: functional, Urine; method in brief: as §1
Canis familiaris [13] = assay: Saluretic activity on the basis of the 1.56 mg/Kg perorally dog assay; Compound is found to be highly active.; type: functional, organism-based; conditions: Canis lupus familiaris; method in brief: as §3
[14] = It is the ratio, measured as saluretic activity in the dog as concentration of Cl- in urinary excretion (dose 1.56 mg/Kg, perorally) to that of (Na+)+(K+); type: functional, Urine; method in brief: as §1
Canis familiaris [15] = assay: Saluretic activity in the dog measured as concentration of Na+ in urinary excretion (2 animals/dose) at (dose 1.56 mg/Kg, perorally); type: functional, Canis lupus familiaris, Urine; method in brief: as §3
Canis familiaris [16] = assay: Saluretic activity in the dog measured as concentration of K+ in urinary excretion (2 animals/dose) at (dose 1.56 mg/Kg, perorally); type: functional, Canis lupus familiaris, Urine; method in brief: as §4
Canis familiaris [17] = assay: Sailuric activity in the dog measured as concentration of K+ in urinary excretion (2 animals/dose) at (dose 6.25 mg/Kg, po); type: functional, Canis lupus familiaris, Urine; method in brief: as §4
Canis familiaris [18] = assay: Diuretic activity in the dog (2 animals/dose) at (dose 6.25 mg/Kg), when administered perorally; type: functional, Canis lupus familiaris, Urine; method in brief: as §1
Rattus norvegicus [19] = species: Rattus norvegicus; assay: Effect on (GFR) glomerular filtration rate in rats was evaluated
Canis familiaris [20] = assay: Sailuric activity in the dog measured as concentration of Cl - in urinary excretion (2 animals/dose) at (dose 0.78 mg/Kg, po); type: functional, Canis lupus familiaris, Urine; method in brief: as §1
Canis familiaris [21] = assay: Sailuric activity in the dog measured as concentration of Na+ in urinary excretion (2 animals/dose) at (dose 6.25 mg/Kg, po); type: functional, Canis lupus familiaris, Urine; method in brief: as §4
Canis familiaris [22] = assay: Sailuric activity in the dog measured as concentration of Cl - in urinary excretion (2 animals/dose) at (dose 6.25 mg/Kg, po); type: functional, Canis lupus familiaris, Urine; method in brief: as §4
Canis familiaris [23] = assay: Sailuric activity in the dog measured as concentration of K+ in urinary excretion (2 animals/dose) at (dose 0.78 mg/Kg, po); type: functional, Canis lupus familiaris, Urine; method in brief: as §4
Canis familiaris [24] = assay: Sailuric activity in the dog measured as concentration of Na+ in urinary excretion (2 animals/dose) at (dose 0.78 mg/Kg, po); type: functional, Canis lupus familiaris, Urine; method in brief: as §4
Rattus norvegicus [25] = species: Rattus norvegicus; assay: Effect on Urine flow in rats was evaluated

Question: Which Diuretic activity (Canis familiaris [1]) does the source give for `NS(=O)(=O)c1cc(S(=O)(=O)[O-])c(NCc2ccco2)cc1Nc1ccccc1.[Na+]` here?
Answer: 49.4 ml kg-1 6hr-1

Question: What about the Diuretic activity (Canis familiaris [2]) of the same compound?
Answer: 32.3 ml kg-1 6hr-1

Question: What about the Saluretic activity (Rattus norvegicus [3]) of the same compound?
Answer: 0.6 m equiv 5hr-1 kg-1

Question: What about the Saluretic activity (Canis familiaris [4]) of the same compound?
Answer: 0.18 m equiv 6hr-1 kg-1 and 0.45 m equiv 6hr-1 kg-1

Question: What about the Saluretic activity (Rattus norvegicus [5]) of the same compound?
Answer: 0.7 m equiv 5hr-1 kg-1

Question: And the Diuretic activity (Rattus norvegicus [6])?
Answer: 0.6 mL/kg

Question: What about the Saluretic activity (Canis familiaris [7]) of the same compound?
Answer: 1 and 1.1

Question: What about the Saluretic activity (Rattus norvegicus [8]) of the same compound?
Answer: 1.1 m equiv 5hr-1 kg-1

Question: What about the Saluretic activity (Canis familiaris [9]) of the same compound?
Answer: 2.1 and 5

Question: Which Saldiuretic activity (Rattus norvegicus [10]) does the source give for `NCc1cccs1.NS(=O)(=O)c1cc(S(=O)(=O)O)c(NCc2cccs2)cc1Cl` here?
Answer: Weak activity

Question: What about the Saldiuretic activity (Canis familiaris [11]) of the same compound?
Answer: 2.76 m equiv 6hr-1 kg-1

Question: What about the Diuretic activity (Canis familiaris [2]) of the same compound?
Answer: 44.5 ml kg-1 6hr-1

Question: And the Saluretic activity (Rattus norvegicus [3])?
Answer: 2.7 m equiv 5hr-1 kg-1

Question: What about the Ratio [12] of the same compound?
Answer: 4.2

Question: What about the Saldiuretic activity (Canis familiaris [13]) of the same compound?
Answer: Active

Question: What about the Saluretic activity (Rattus norvegicus [5]) of the same compound?
Answer: 1.7 m equiv 5hr-1 kg-1

Question: And the Diuretic activity (Rattus norvegicus [6])?
Answer: 1 mL/kg

Question: And the Ratio [14]?
Answer: 0.95

Question: And the Saluretic activity (Canis familiaris [15])?
Answer: 2.33 m equiv 6hr-1 kg-1

Question: And the Saluretic activity (Rattus norvegicus [8])?
Answer: 3.3 m equiv 5hr-1 kg-1

Question: And the Saluretic activity (Canis familiaris [16])?
Answer: 0.55 m equiv 6hr-1 kg-1

Question: What does the source list for `NS(=O)(=O)c1cc(C(=O)O)c(NCc2ccco2)cc1Cl` [FUROSEMIDE]?
Answer: Saluretic activity (Canis familiaris [17]): 1.26 m equiv 6hr-1 kg-1; Diuretic activity (Canis familiaris [18]): 69 ml kg-1 6hr-1; Saluretic activity (Rattus norvegicus [3]): 4.8 m equiv 5hr-1 kg-1; GFR (Rattus norvegicus [19]): 8.82 mL/min/kg; Saluretic activity (Rattus norvegicus [5]): 2.6 m equiv 5hr-1 kg-1; Diuretic activity (Rattus norvegicus [6]): 4.9 mL/kg; Saluretic activity (Canis familiaris [20]): 1.85 m equiv 6hr-1 kg-1; Saluretic activity (Canis familiaris [21]): 5.54 m equiv 6hr-1 kg-1; Saluretic activity (Rattus norvegicus [8]): 7.2 m equiv 5hr-1 kg-1; Saluretic activity (Canis familiaris [22]): 6.27 m equiv 6hr-1 kg-1; Saldiuretic activity (Canis familiaris [23]): 0.5 m equiv 6hr-1 kg-1; Saluretic activity (Canis familiaris [24]): 1.37 m equiv 6hr-1 kg-1; Volume (Rattus norvegicus [25]): 0.998 mL/min/kg

Source: ChEMBL document CHEMBL1122273, “5-sulfamoylorthanilic acids, a sulfonamide series with salidiuretic activity” (J Med Chem, 1983)
